Test results: ChEMBL document CHEMBL1129596, “Synthesis, biological activity, and molecular modeling of selective 5-HT(2C/2B) receptor antagonists” (J Med Chem, 1996)

Assays:
[1] = molecular target: 5-hydroxytryptamine receptor 2A (Rattus norvegicus, UniProt P14842); test: Displacement of [3H]ketanserin from 5-HT2A receptor of rat frontal cortex; type: tissue-based
How it was run: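 Radioligand binding in rat frontal cortex membranes with [3H]ketanserin as the labelled ligand. Values are the mean of at least two determinations, each within 0.2 log unit of the mean.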

[2] = molecular target: Serotonin receptor 2a and 2c (5HT2A and 5HT2C) (Rattus norvegicus) (UniProt P08909+P14842); test: Relative affinity for 5-hydroxytryptamine 2C over 5-hydroxytryptamine 2A receptors; type: protein assay
Sequence of Serotonin receptor 2a and 2c (5HT2A and 5HT2C) (Rattus norvegicus) (P14842 whole entry, looked up, one chain of several): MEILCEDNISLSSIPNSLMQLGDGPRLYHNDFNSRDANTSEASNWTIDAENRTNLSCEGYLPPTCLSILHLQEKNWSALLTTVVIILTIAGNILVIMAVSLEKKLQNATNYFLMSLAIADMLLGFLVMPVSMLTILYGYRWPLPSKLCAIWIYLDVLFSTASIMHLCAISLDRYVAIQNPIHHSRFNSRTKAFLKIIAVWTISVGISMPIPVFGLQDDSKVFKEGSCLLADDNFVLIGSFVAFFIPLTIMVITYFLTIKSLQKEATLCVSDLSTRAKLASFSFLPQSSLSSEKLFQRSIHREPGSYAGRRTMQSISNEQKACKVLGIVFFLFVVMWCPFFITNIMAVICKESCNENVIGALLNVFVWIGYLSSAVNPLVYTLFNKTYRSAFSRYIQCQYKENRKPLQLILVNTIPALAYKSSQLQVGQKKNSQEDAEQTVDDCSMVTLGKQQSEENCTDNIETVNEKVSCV

[3] = molecular target: T1, 5-hydroxytryptamine receptor 2C (Rattus norvegicus, UniProt P08909); test: Displacement of [3H]mesulergine from rat 5-HT2C receptor expressed in HEK293
T1 sequence (P08909 whole entry): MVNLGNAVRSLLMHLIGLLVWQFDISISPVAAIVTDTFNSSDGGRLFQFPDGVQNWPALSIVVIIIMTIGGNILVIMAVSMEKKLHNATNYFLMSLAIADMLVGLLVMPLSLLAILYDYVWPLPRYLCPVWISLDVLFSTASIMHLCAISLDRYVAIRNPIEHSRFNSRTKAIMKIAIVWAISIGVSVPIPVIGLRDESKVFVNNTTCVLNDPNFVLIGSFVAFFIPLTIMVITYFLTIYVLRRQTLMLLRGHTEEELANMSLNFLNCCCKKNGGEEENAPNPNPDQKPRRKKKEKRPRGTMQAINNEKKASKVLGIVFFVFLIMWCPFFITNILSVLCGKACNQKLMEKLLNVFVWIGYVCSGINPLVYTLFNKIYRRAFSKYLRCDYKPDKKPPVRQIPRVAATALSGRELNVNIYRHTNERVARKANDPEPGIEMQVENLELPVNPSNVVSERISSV
How it was run: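 Binding to cloned rat 5-HT2C receptors expressed in HEK 293 cells, with [3H]mesulergine as radioligand. Each value is the mean of at least two determinations, each lying within 0.2 log unit of the mean.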

[4] = molecular target: 5-hydroxytryptamine receptor 2B (Rattus norvegicus, UniProt P30994); test: Inhibition of 5-HT binding to 5-HT2B receptor of Rat stomach fundus; type: tissue-based; details: read-out: pA2 (converted)
Sequence of 5-hydroxytryptamine receptor 2B (P30994 whole entry): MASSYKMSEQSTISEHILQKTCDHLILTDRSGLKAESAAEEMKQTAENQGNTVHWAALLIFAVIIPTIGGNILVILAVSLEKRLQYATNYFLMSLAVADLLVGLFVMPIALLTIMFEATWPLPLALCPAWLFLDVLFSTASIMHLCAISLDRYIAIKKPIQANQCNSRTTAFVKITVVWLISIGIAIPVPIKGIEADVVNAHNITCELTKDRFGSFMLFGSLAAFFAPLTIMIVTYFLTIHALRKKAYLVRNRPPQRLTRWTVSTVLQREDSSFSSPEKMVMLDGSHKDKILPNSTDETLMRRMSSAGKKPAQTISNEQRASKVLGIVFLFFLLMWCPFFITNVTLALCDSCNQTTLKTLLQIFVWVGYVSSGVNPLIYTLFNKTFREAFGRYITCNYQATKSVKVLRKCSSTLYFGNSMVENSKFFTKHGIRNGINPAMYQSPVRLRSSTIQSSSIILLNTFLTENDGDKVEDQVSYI
How it was run: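 Functional rather than binding assay: inhibition of 5-HT-induced contractions of isolated rat stomach fundus. Values are the mean of at least two determinations, each within 0.2 log unit of the mean.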

Sequence of 5-hydroxytryptamine receptor 2A (P14842 whole entry): as the sequence (P14842 whole entry, looked up, one chain of several) above

Compound	Ki [1] [nM]	Selectivity ratio [2]	Ki [3] [nM]	Kb [4] [nM]
CN1CCc2cc3c(cc21)CCN3C(=O)Nc1cccnc1	5010	80	63.1	12.6
Cc1cc2cc3c(cc2n1C)CCN3C(=O)Nc1cccnc1	3160	80	39.8	20
Cn1ccc2c3c(ccc21)CCN3C(=O)Nc1cccnc1			200	
Cc1coc2cc3c(cc12)CCN3C(=O)Nc1cccnc1	398	160	2.51	1.26
CC(C)n1ccc2cc3c(cc21)CCN3C(=O)Nc1cccnc1	3980	400	10	6.31
Cn1ccc2cc3c(cc21)CCN3C(=O)Nc1cccnc1	501	100	5.01	3.16
Cn1ccc2cc3c(cc21)N(C(=O)Nc1cccnc1)CC3			1260	

The remaining molecules from weak to strong by Ki [3], led by results:

Ki [1] [nM]	Selectivity ratio [2]	Ki [3] [nM]	Kb [4] [nM]	Compound
1580	13	126	31.6	O=C(Nc1cccnc1)N1CCc2cc3[nH]ccc3cc21
3160	50	63.1		Cn1ccc2ccc3c(c21)CCN3C(=O)Nc1cccnc1
> 6310	> 130	50.1	200	O=C(Nc1cccnc1)N1CCc2cc3c(ccn3Cc3ccccc3)cc21
2000		25.1	15.8	Cn1ccc2c3c(ccc21)N(C(=O)Nc1cccnc1)CC3
3160	250	12.6	7.94	CCCn1ccc2cc3c(cc21)CCN3C(=O)Nc1cccnc1
251	30	7.94	10	O=C(Nc1cccnc1)N1CCc2cc3sccc3cc21
1260	160	7.94	10	CCn1ccc2cc3c(cc21)CCN3C(=O)Nc1cccnc1
